Experimental data: ChEMBL document CHEMBL1123986, “Oral absorption of cephalosporin antibiotics. 2. Expanded structure-activity relationships of 7-(arylacetamido)-3-substituted cephalosporins” (1988)
In brackets after ≈: the same amount, converted by molar mass.

How the values were obtained:
[1] = system: Streptococcus pneumoniae; experiment: Minimum inhibitory concentration against Streptococcus pneumoniae; format: functional
Summary of the method: (§1)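 Agar dilution MIC in μg/mL. […] Organisms not run are marked not tested.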

[2] = system: Salmonella typhi; experiment: Minimum inhibitory concentration against Salmonella typhi; format: functional, Salmonella enterica subsp. enterica serovar Typhi; conditions: Salmonella enterica
[3] = Ratio of ED50 value evaluated in Staphylococcus aureus by po to sc administration; format: functional
Summary of the method: (§2)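 Oral/subcutaneous effective-dose ratio. Both routes were dosed in random-sex ICR mice of 19–21 g at 1 and 5 h after an intraperitoneal challenge of 50–500 LD50 from a frozen organism pool. Each route used five 2-fold dilution levels with eight mice per level, and the po value was divided by the sc value.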

[4] = Ratio of ED50 value evaluated in Streptococcus pneumoniae by po to sc administration; format: functional; summary of the method: as §2
[5] = Ratio of ED50 value evaluated in Streptococcus pyogenes by po to sc administration; format: functional; summary of the method: as §2
[6] = system: Streptococcus pneumoniae; experiment: Efficacy against mouse infections caused by S. Pneumoniae measured as Minimum inhibitory concentration
[7] = system: Klebsiella aerogenes; experiment: Minimum inhibitory concentration against Enterobacter aerogenes; format: functional; summary of the method: as §1
[8] = system: Escherichia coli; experiment: Minimum inhibitory concentration against Escherichia coli; format: functional; summary of the method: as §1
[9] = system: Haemophilus influenzae; experiment: (§3) Minimum inhibitory concentration against Haemophilus influenzae; format: functional; summary of the method: as §1
[10] = system: Haemophilus influenzae; experiment: as §3; format: functional; summary of the method: as §1; remark: listed apart in the source
[11] = system: Klebsiella pneumoniae; experiment: Minimum inhibitory concentration against Klebsiella pneumoniae; format: functional; summary of the method: as §1
[12] = system: Mus musculus; experiment: (§4) Effective dose administered orally (po) to 19-21-g random sex ICR mice at 1 hr and 5 hr intervals after intraperitoneal Staphylococcus aureus; format: functional
Summary of the method: (§5)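 Mouse protection: random-sex ICR mice, 19–21 g, challenged intraperitoneally from a frozen organism pool giving 50–500 LD50 per challenge dose. Drug given sc or po at 1 and 5 h post-infection. Five 2-fold dilution levels per compound, eight mice per dilution.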

[13] = system: Mus musculus; experiment: (§6) Effective dose administered subcutaneously (sc) to 19-21-g random sex ICR mice at 1 hr and 5 hr intervals after intraperitoneal administration of Streptococcus pneumoniae; format: functional; summary of the method: as §5
[14] = system: Staphylococcus aureus; experiment: Minimum inhibitory concentration against Staphylococcus aureus; format: functional; summary of the method: as §1
[15] = system: Mus musculus; experiment: (§7) Effective dose administered orally (po) to 19-21-g random sex ICR mice at 1 hr and 5 hr intervals after intraperitoneal administration of Streptococcus pneumoniae; format: functional; summary of the method: as §5
[16] = system: Mus musculus; experiment: (§8) Effective dose administered subcutaneously (sc) to 19-21-g random sex ICR mice at 1 hr and 5 hr intervals after intraperitoneal administration of Staphylococcus aureus; format: functional; summary of the method: as §5
[17] = system: Mus musculus; experiment: (§9) Effective dose administered orally (po) to 19-21-g random sex ICR mice at 1 hr and 5 hr intervals after intraperitoneal Streptococcus pyogenes; format: functional; summary of the method: as §5
[18] = system: Streptococcus pyogenes; experiment: Minimum inhibitory concentration against Streptococcus pyogenes; format: functional; summary of the method: as §1
[19] = system: Mus musculus; experiment: (§10) Effective dose administered subcutaneously (sc) to 19-21-g random sex ICR mice at 1 hr and 5 hr intervals after intraperitoneal administration of Streptococcus pyogenes; format: functional; summary of the method: as §5
[20] = system: Staphylococcus aureus; experiment: Efficacy against mouse infections caused by Staphylococcus aureus measured as Minimum inhibitory concentration
[21] = system: Streptococcus pyogenes; experiment: Efficacy against mouse infections caused by Streptococcus pyogenes measured as Minimum inhibitory concentration
[22] = system: Salmonella typhi; experiment: Minimum inhibitory concentration by agar dilution method against Salmonella typhi; format: functional, Salmonella enterica subsp. enterica serovar Typhi; conditions: Salmonella enterica
[23] = system: Haemophilus influenzae; experiment: Minimum inhibitory concentration by agar dilution method against Haemophilus influenzae (beta lactamase(-)); format: functional; summary of the method: as §1
[24] = system: Klebsiella pneumoniae; experiment: Minimum inhibitory concentration by agar dilution method against Klebsiella pneumoniae; format: functional; summary of the method: as §1
[25] = system: Staphylococcus aureus; experiment: as §4; format: functional; summary of the method: as §5
[26] = system: Streptococcus pneumoniae; experiment: as §6; format: functional; summary of the method: as §5
[27] = system: Streptococcus pneumoniae; experiment: Efficacy against mouse infections caused by S. Pneumoniae measured as Minimum inhibitory concentration; format: functional
[28] = system: Streptococcus pneumoniae; experiment: as §7; format: functional; summary of the method: as §5
[29] = system: Staphylococcus aureus; experiment: as §8; format: functional; summary of the method: as §5
[30] = system: Staphylococcus aureus; experiment: Efficacy against mouse infections caused by Staphylococcus aureus measured as Minimum inhibitory concentration; format: functional
[31] = system: Streptococcus pyogenes; experiment: as §9; format: functional; summary of the method: as §5
[32] = system: Streptococcus pyogenes; experiment: Efficacy against mouse infections caused by Streptococcus pyogenes measured as Minimum inhibitory concentration; format: functional
[33] = system: Streptococcus pyogenes; experiment: as §10; format: functional; summary of the method: as §5
[34] = system: Haemophilus influenzae; experiment: Minimum inhibitory concentration by agar dilution method against (beta lactamase(+); format: functional; summary of the method: as §1
[35] = system: Haemophilus influenzae; experiment: Minimum inhibitory concentration by agar dilution method against Haemophilus influenzae (beta lactamase(-); format: functional; summary of the method: as §1
[36] = system: Mus musculus; experiment: Effective dose administered orally (po) to 19-21-g random sex ICR mice at 1 hr and 5 hr intervals after intraperitoneal Streptococcus pneumoniae; format: functional; summary of the method: as §5

| SMILES | MIC [1] [µg/mL] | MIC [2] [µg/mL] | Ratio [3] | Ratio [5] | MIC [6] [µg/mL] | MIC [7] [µg/mL] | MIC [8] [µg/mL] | MIC [9] [µg/mL] | MIC [10] [µg/mL] | MIC [11] [µg/mL] | ED50 [12] | ED50 [13] | MIC [14] [µg/mL] | ED50 [15] | ED50 [16] | ED50 [17] | MIC [18] [µg/mL] | ED50 [19] | MIC [20] [µg/mL] | MIC [21] [µg/mL] | other results |
| --- | --- | --- | --- | --- | --- | --- | --- | --- | --- | --- | --- | --- | --- | --- | --- | --- | --- | --- | --- | --- | --- |
| Nc1nc(CC(=O)N[C@@H]2C(=O)N3C(C(=O)O)=C(Cl)CS[C@H]23)cs1 | 0.25 (≈ 0.667 µM) | 0.25 (≈ 0.667 µM) | 4.5 | 0.7 | 0.5 (≈ 1.33 µM) |  |  |  |  |  |  |  |  |  |  |  |  |  |  |  | Ratio [4]: 1.4 |
| O=C(Cc1csc2ccccc12)N[C@@H]1C(=O)N2C(C(=O)O)=C(Cl)CS[C@H]12 |  | 128 (≈ 313 µM) | 2.4 | 1.4 |  |  |  |  |  |  |  |  |  |  |  |  |  |  |  |  | Ratio [4]: 2.4 |
| O=C(Cc1csc2ccccc12)N[C@@H]1C(=O)N2C(C(=O)O)=CCS[C@H]12 | 0.25 (≈ 0.668 µM) | > 128 | 3.6 |  | 0.25 (≈ 0.668 µM) | > 128 | 64 (≈ 171 µM) | 4 (≈ 10.7 µM) | 0.5 (≈ 1.34 µM) | > 128 | 2.9 2mg kg-1 | >10 2mg kg-1 | 0.25 (≈ 0.668 µM) | >10 2mg kg-1 | 0.8 2mg kg-1 | >10 2mg kg-1 | 0.06 (≈ 0.16 µM) | 8.2 2mg kg-1 | 0.25 (≈ 0.668 µM) | 0.06 (≈ 0.16 µM) |  |
| O=C(CSc1cc(Cl)ccc1Cl)N[C@@H]1C(=O)N2C(C(=O)O)=C(Cl)CS[C@H]12 | < 0.008 |  | 5.9 | 2.6 | 0.015 (≈ 0.0331 µM) | > 128 | 32 (≈ 70.5 µM) | 1 (≈ 2.2 µM) | 1 (≈ 2.2 µM) | 32 (≈ 70.5 µM) | 7.7 mg/kg | 6.3 mg/kg | 0.03 (≈ 0.0661 µM) | > 25 mg/kg | 1.3 mg/kg | 7.2 mg/kg | < 0.008 | 2.8 mg/kg | 0.03 (≈ 0.0661 µM) | 0.125 (≈ 0.275 µM) | MIC [22]: 64 µg/mL (≈ 141 µM) |
| COC1=C(C(=O)O)N2C(=O)[C@@H](NC(=O)Cc3csc4ccccc34)[C@H]2SC1 | 0.5 (≈ 1.24 µM) | > 128 | 2 |  |  | > 128 | > 128 |  | 0.5 (≈ 1.24 µM) |  |  |  | 0.25 (≈ 0.618 µM) |  |  |  | 0.25 (≈ 0.618 µM) |  |  |  | MIC [23]: 8 µg/mL (≈ 19.8 µM); MIC [24]: > 128 µg/mL; ED50 [25]: 2.8 mg/kg; ED50 [26]: > 10 mg/kg; MIC [27]: 0.5 µg/mL (≈ 1.24 µM); ED50 [28]: > 10 mg/kg; ED50 [29]: 1.4 mg/kg; MIC [30]: 0.5 µg/mL (≈ 1.24 µM); ED50 [31]: > 10 mg/kg; MIC [32]: 0.25 µg/mL (≈ 0.618 µM); ED50 [33]: > 10 mg/kg |
| C=CC1=C(C(=O)O)N2C(=O)[C@@H](NC(=O)Cc3csc4ccccc34)[C@H]2SC1 | 0.06 (≈ 0.15 µM) | > 128 | 4.1 | 4.2 | 0.03 (≈ 0.0749 µM) | > 128 | > 128 | 4 (≈ 9.99 µM) | 4 (≈ 9.99 µM) | > 128 | 3.12 2mg kg-1 | 8.4 2mg kg-1 | 0.125 (≈ 0.312 µM) | >16 2mg kg-1 | 0.76 2mg kg-1 | 14.7 2mg kg-1 | 0.015 (≈ 0.0375 µM) | 3.54 2mg kg-1 | 0.125 (≈ 0.312 µM) | 0.03 (≈ 0.0749 µM) |  |
| Nc1nc2cc(CC(=O)N[C@@H]3C(=O)N4C(C(=O)O)=C(Cl)CS[C@H]34)ccc2s1 | 0.06 (≈ 0.141 µM) | 64 (≈ 151 µM) |  | 11 | 0.06 (≈ 0.141 µM) | > 128 | 64 (≈ 151 µM) | 0.5 (≈ 1.18 µM) | 0.5 (≈ 1.18 µM) | 64 (≈ 151 µM) | > 10 mg/kg | 2.3 mg/kg | 0.25 (≈ 0.588 µM) | > 10 mg/kg | 3.54 mg/kg | 10 mg/kg | 0.06 (≈ 0.141 µM) | 0.9 mg/kg | 0.25 (≈ 0.588 µM) | 0.03 (≈ 0.0706 µM) |  |
| Nc1nc(CC(=O)N[C@@H]2C(=O)N3C(C(=O)O)=C(Cl)CS[C@H]23)c(-c2ccccc2)s1 | 0.03 (≈ 0.0665 µM) | > 128 |  |  |  | > 128 | > 128 |  |  | > 128 |  |  | 0.03 (≈ 0.0665 µM) |  |  |  | 0.03 (≈ 0.0665 µM) |  |  |  | MIC [34]: 16 µg/mL (≈ 35.5 µM); MIC [35]: 16 µg/mL (≈ 35.5 µM) |
| CC1(C)S[C@@H]2[C@H](NC(=O)COc3ccccc3)C(=O)N2[C@H]1C(=O)O [PENICILLIN V] |  |  | 11 | 3.9 |  |  |  |  |  |  | 0.46 mg/kg |  |  |  |  |  |  |  |  |  | ED50 [36]: 2.3 mg/kg; Ratio [4]: 1.1 |
